Measurements from ChEMBL document CHEMBL3045304, “Sesquiterpene lactones with potential use as natural herbicide models. 2. guaianolides” (2000).
Calls of active or inactive are those of the source. The calls are words filed in the database; no cut-off is given here.

Tests used:
Lepidium sativum [1] = assay: Stimulation of hypocotyl length of Lepidium sativum at 0.1 mM or 1 mM after 5 days relative to untreated control; type: functional
Solanum lycopersicum [2] = assay: Inhibition of hypocotyl length of Solanum lycopersicum cv. Tres Cantos (tomato) at 0.1 mM or 1 mM after 5 days relative to untreated control; type: functional
In short: (§1)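 Lettuce and tomato seeds, 25 per dish on filter paper, received 5 mL test solution. Incubation was 5 days in the dark at 25 °C, with four replicates per concentration. Solutions were made at 10^-3 or 10^-4 M in 10 mM MES, diluted serially, and adjusted to pH 6.0. Parallel controls were run. Results are % difference from control.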

Allium cepa [3] = assay: Inhibition of hypocotyl length of Allium cepa cv. Valenciana (onion) at 0.1 mM or 1 mM after 7 days relative to untreated control
Triticum aestivum [4] = assay: Inhibition of hypocotyl length of Triticum aestivum cv. Cortex (wheat) at 0.1 mM or 1 mM after 5 days relative to untreated control; type: functional
In short: (§2)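 Wheat: 10 seeds per dish on filter paper with 5 mL test solution, 5 days in the dark at 25 °C, 10 replicates per concentration. Stock test solutions were 10^-3 or 10^-4 M in 10 mM MES, with lower levels made by dilution, all at pH 6.0. Parallel controls were run. Output is % difference from control.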

Allium cepa [5] = assay: Stimulation of hypocotyl length of Allium cepa cv. Valenciana (onion) at 0.1 mM or 1 mM after 7 days relative to untreated control
Triticum aestivum [6] = assay: Stimulation of germination of Triticum aestivum cv. Cortex (wheat) at 0.1 mM or 1 mM after 5 days relative to untreated control; type: functional; in short: as §2
Lactuca sativa [7] = assay: Inhibition of hypocotyl length of Lactuca sativa cv. Roman (lettuce) at 0.1 mM or 1 mM after 5 days relative to untreated control; type: functional; in short: as §1
Lepidium sativum [8] = assay: Inhibition of germination of Lepidium sativum at 0.1 mM or 1 mM after 4 days relative to untreated control
Solanum lycopersicum [9] = assay: Stimulation of germination of Solanum lycopersicum cv. Tres Cantos (tomato) at 0.1 mM or 1 mM after 5 days relative to untreated control; type: functional; in short: as §1
Solanum lycopersicum [10] = assay: Inhibition of root length of Solanum lycopersicum cv. Tres Cantos (tomato) at 0.1 mM or 1 mM after 5 days relative to untreated control; type: functional; in short: as §1
Allium cepa [11] = assay: Stimulation of root length of Allium cepa cv. Valenciana (onion) at 0.1 mM or 1 mM after 7 days relative to untreated control
Allium cepa [12] = assay: Inhibition of root length of Allium cepa cv. Valenciana (onion) at 0.1 mM or 1 mM after 5 days relative to untreated control; type: functional
Triticum aestivum [13] = assay: Inhibition of germination of Triticum aestivum cv. Cortex (wheat) at 0.1 mM or 1 mM after 5 days relative to untreated control; type: functional; in short: as §2
Lepidium sativum [14] = assay: Stimulation of root length of Lepidium sativum at 0.1 mM or 1 mM after 5 days relative to untreated control; type: functional
Lepidium sativum [15] = assay: Inhibition of root length of Lepidium sativum at 0.1 mM or 1 mM after 4 days relative to untreated control
Solanum lycopersicum [16] = assay: Stimulation of hypocotyl length of Solanum lycopersicum cv. Tres Cantos (tomato) at 0.1 mM or 1 mM after 5 days relative to untreated control; type: functional; in short: as §1
Lactuca sativa [17] = assay: Stimulation of hypocotyl length of Lactuca sativa cv. Roman (lettuce) at 0.1 mM or 1 mM after 5 days relative to untreated control; type: functional; in short: as §1
Lactuca sativa [18] = assay: Stimulation of germination of Lactuca sativa cv. Roman (lettuce) at 0.1 mM or 1 mM after 5 days relative to untreated control; type: functional; in short: as §1
Triticum aestivum [19] = assay: Stimulation of root length of Triticum aestivum cv. Cortex (wheat) at 0.1 mM or 1 mM after 5 days relative to untreated control; type: functional; in short: as §2
Allium cepa [20] = assay: Inhibition of germination of Allium cepa cv. Valenciana (onion) at 0.1 mM or 1 mM after 5 days relative to untreated control; type: functional
Lepidium sativum [21] = assay: Inhibition of hypocotyl length of Lepidium sativum at 0.1 mM or 1 mM after 5 days relative to untreated control; type: functional
Lactuca sativa [22] = assay: Stimulation of root length of Lactuca sativa cv. Roman (lettuce) at 0.1 mM or 1 mM after 5 days relative to untreated control; type: functional; in short: as §1
Triticum aestivum [23] = assay: Stimulation of hypocotyl length of Triticum aestivum cv. Cortex (wheat) at 0.1 mM or 1 mM after 5 days relative to untreated control; type: functional; in short: as §2
Solanum lycopersicum [24] = assay: Inhibition of germination of Solanum lycopersicum cv. Tres Cantos (tomato) at 0.1 mM or 1 mM after 5 days relative to untreated control; type: functional; in short: as §1
Allium cepa [25] = assay: Stimulation of germination of Allium cepa cv. Valenciana (onion) at 0.1 mM or 1 mM after 5 days relative to untreated control; type: functional
Solanum lycopersicum [26] = assay: Stimulation of root length of Solanum lycopersicum cv. Tres Cantos (tomato) at 0.1 mM or 1 mM after 5 days relative to untreated control; type: functional; in short: as §1
Triticum aestivum [27] = assay: Inhibition of root length of Triticum aestivum cv. Cortex (wheat) at 0.1 mM or 1 mM after 5 days relative to untreated control; type: functional; in short: as §2
Lactuca sativa [28] = assay: Inhibition of root length of Lactuca sativa cv. Roman (lettuce) at 0.1 mM or 1 mM after 5 days relative to untreated control; type: functional; in short: as §1
Lactuca sativa [29] = assay: Inhibition of germination of Lactuca sativa cv. Roman (lettuce) at 0.1 mM or 1 mM after 5 days relative to untreated control; type: functional; in short: as §1
Allium cepa [30] = assay: Stimulation of germination of Allium cepa cv. Valenciana (onion) at 0.1 mM or 1 mM after 7 days relative to untreated control
Allium cepa [31] = assay: Inhibition of hypocotyl length of Allium cepa cv. Valenciana (onion) at 0.1 mM or 1 mM after 5 days relative to untreated control; type: functional
Lepidium sativum [32] = assay: Inhibition of germination of Lepidium sativum at 0.1 mM or 1 mM after 5 days relative to untreated control; type: functional
Allium cepa [33] = assay: Stimulation of root length of Allium cepa cv. Valenciana (onion) at 0.1 mM or 1 mM after 5 days relative to untreated control; type: functional
Allium cepa [34] = assay: Stimulation of hypocotyl length of Allium cepa cv. Valenciana (onion) at 0.1 mM or 1 mM after 5 days relative to untreated control; type: functional
Lepidium sativum [35] = assay: Inhibition of hypocotyl length of Lepidium sativum at 0.1 mM or 1 mM after 4 days relative to untreated control
Lepidium sativum [36] = assay: Inhibition of germination of Lepidium sativum at 0.1 mM or 1 mM after 4 days relative to untreated control; design: scale not given: the % may be the effect or the level left

Row | SMILES | Activity (Lepidium sativum [1]) | inhibition (Solanum lycopersicum [2]) | inhibition (Allium cepa [3]) | Activity (Triticum aestivum [6]) | inhibition (INH) (Lactuca sativa [7]) [%] | Activity (Solanum lycopersicum [9]) | inhibition (INH) (Triticum aestivum [13]) | Activity (Lepidium sativum [14]) | Activity (Solanum lycopersicum [16]) | Activity (Lactuca sativa [17]) | Activity (Lactuca sativa [18]) | Activity (Triticum aestivum [19]) | inhibition (Allium cepa [20]) | Activity (Lactuca sativa [22]) | Activity (Triticum aestivum [23]) | inhibition (INH) (Solanum lycopersicum [24]) [%] | Activity (Solanum lycopersicum [26]) | inhibition (INH) (Triticum aestivum [4]) [%] | inhibition (INH) (Solanum lycopersicum [10]) [%] | inhibition (INH) (Triticum aestivum [27]) [%] | also measured
1 | C=C1CC[C@H]2C(=C)CC[C@@H]3[C@H](OC(=O)[C@]3(O)CO)[C@@H]12 | inactive | inactive | inactive | <20% | <20 | <20% | <20% | inactive | inactive | <20% | inactive | inactive | inactive | inactive | inactive | <20 | inactive |  |  |  | inhibition (Triticum aestivum [4]): inactive; Activity (Allium cepa [5]): inactive; Activity (Lepidium sativum [8]): inactive; inhibition (Lepidium sativum [8]): inactive; inhibition (Solanum lycopersicum [10]): inactive; Activity (Allium cepa [11]): inactive; inhibition (Allium cepa [12]): inactive; inhibition (Lepidium sativum [15]): inactive; inhibition (Lepidium sativum [21]): inactive; Activity (Allium cepa [25]): inactive; inhibition (Triticum aestivum [27]): inactive; inhibition (Lactuca sativa [28]): inactive; inhibition (Lactuca sativa [29]): inactive
2 | COc1nc(C)nc(NC(=O)NS(=O)(=O)c2ccccc2OCCCl)n1 [LOGRAN] | >40% |  |  | 20% | >40 | inactive | 20% | >40% | >40% | >40% | >40% | 20% | inactive | >40% | 20% |  | >40% | 20 | >40 | 20 | inhibition (INH) (Solanum lycopersicum [2]): >40%; Activity (Allium cepa [30]): inactive; inhibition (INH) (Allium cepa [31]): >40%; inhibition (INH) (Allium cepa [12]): >40%; inhibition (INH) (Lepidium sativum [15]): >40%; inhibition (INH) (Lepidium sativum [32]): 20%; Activity (Allium cepa [33]): >40%; Activity (Allium cepa [34]): >40%; inhibition (INH) (Lepidium sativum [35]): >40%; inhibition (Solanum lycopersicum [24]): inactive; Activity (Lepidium sativum [36]): 20%; inhibition (INH) (Lactuca sativa [28]): >40%; inhibition (INH) (Lactuca sativa [29]): >40%
3 | C=C1[C@@H]2[C@H]3OC(=O)C(=C)[C@@H]3CCC(=C)[C@@H]2C[C@H]1O [ISOZALUZANIN C] | >40% |  |  | 20% | <20 | 20% | 20% | >40% | >40% | <20% | <20% | >40% | inactive | inactive | 20% | 20 | >40% | 20 | >40 | >40 | inhibition (INH) (Solanum lycopersicum [2]): >40%; Activity (Allium cepa [30]): inactive; inhibition (INH) (Allium cepa [31]): >40%; inhibition (INH) (Allium cepa [12]): >40%; inhibition (INH) (Lepidium sativum [15]): >40%; inhibition (INH) (Lepidium sativum [32]): >40%; Activity (Allium cepa [33]): >40%; Activity (Allium cepa [34]): >40%; inhibition (INH) (Lepidium sativum [35]): >40%; Activity (Lepidium sativum [36]): >40%; inhibition (Lactuca sativa [28]): inactive; inhibition (INH) (Lactuca sativa [29]): <20%
4 | C=C1CC[C@H]2C(=C)CC[C@@H]3[C@H](OC(=O)[C@H]3CO)[C@@H]12 | >40% |  |  | <=20% |  | inactive | <=20% | >40% | >40% | inactive | <20% | 20% | inactive | 20% | 20% |  | >40% | 20 | >40 | 20 | inhibition (INH) (Solanum lycopersicum [2]): >40%; Activity (Allium cepa [30]): inactive; inhibition (Lactuca sativa [7]): inactive; inhibition (INH) (Allium cepa [31]): >40%; inhibition (INH) (Allium cepa [12]): >40%; inhibition (INH) (Lepidium sativum [15]): >40%; inhibition (INH) (Lepidium sativum [32]): <20%; Activity (Allium cepa [33]): >40%; Activity (Allium cepa [34]): >40%; inhibition (INH) (Lepidium sativum [35]): >40%; inhibition (Solanum lycopersicum [24]): inactive; Activity (Lepidium sativum [36]): <20%; inhibition (INH) (Lactuca sativa [28]): 20%; inhibition (INH) (Lactuca sativa [29]): <20%
5 | C=C1CC[C@H]2C(=C)CC[C@@H](C(=C)CO)[C@H](O)[C@@H]12 | inactive | inactive | inactive | inactive | <20 | 20% |  | inactive | inactive | <20% | inactive | 20% | inactive | inactive | <20% | 20 | <20% | <20 | <20 | 20 | Activity (Allium cepa [5]): inactive; Activity (Lepidium sativum [8]): inactive; inhibition (Lepidium sativum [8]): inactive; Activity (Allium cepa [11]): inactive; inhibition (Allium cepa [12]): inactive; inhibition (Triticum aestivum [13]): inactive; inhibition (Lepidium sativum [15]): inactive; inhibition (Lepidium sativum [21]): inactive; Activity (Allium cepa [25]): inactive; inhibition (Lactuca sativa [28]): inactive; inhibition (Lactuca sativa [29]): inactive
6 | C=C1C(=O)O[C@H]2[C@H]1C[C@@H](O)C(=C)[C@@H]1C[C@@H](O)C(=C)[C@@]12O | inactive | inactive | inactive | inactive | <20 | <20% |  | inactive | inactive | <20% | inactive | 20% | inactive | 20% | 20% | <20 | inactive | 20 |  | 20 | Activity (Allium cepa [5]): inactive; Activity (Lepidium sativum [8]): inactive; inhibition (Lepidium sativum [8]): inactive; inhibition (Solanum lycopersicum [10]): inactive; Activity (Allium cepa [11]): inactive; inhibition (Allium cepa [12]): inactive; inhibition (Triticum aestivum [13]): inactive; inhibition (Lepidium sativum [15]): inactive; inhibition (Lepidium sativum [21]): inactive; Activity (Allium cepa [25]): inactive; inhibition (INH) (Lactuca sativa [28]): 20%; inhibition (Lactuca sativa [29]): inactive
